Assay results as given in ChEMBL document CHEMBL2086239, “Synthesis and biological evaluation of combretastatin-amidobenzothiazole conjugates as potential anticancer agents” (Eur J Med Chem, 2012).
Calls of active or inactive are those of the source. No cut-off for these calls is given here.

Columns and labels:
A549 = experiment: Cytotoxicity against human A549 cells assessed as inhibition of cell growth at 10 uM after 48 hrs by SRB assay relative to control; assay type: functional; settings: A549, 48 h, read-out: GI
How it was run: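 SRB protein assay in DMEM with 10% FBS at 37 °C, 5% CO2, 100% relative humidity. Cells seeded in 96-well plates, incubated 24 h, then exposed to drug at 10 µM for 48 h and processed per standard protocol. Absorbance read at 560 nm; growth percentage calculated for test wells relative to control wells.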

CCRF-CEM = experiment: Growth inhibition of human CCRF-CEM cells after 48 hrs by SRB assay; assay type: functional
How it was run: (§1)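 NCI 60-cell-line screen: after preliminary screening, tested at five dose concentrations on 59 human tumour lines covering leukemia, lung, colon, CNS, melanoma, ovarian, renal, prostate and breast.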

K562 = experiment: Growth inhibition of human K562 cells after 48 hrs by SRB assay; assay type: functional; settings: K562, 48 h; how it was run: as §1
RPMI-8226 = experiment: Growth inhibition of human RPMI8226 cells after 48 hrs by SRB assay; assay type: functional; settings: RPMI-8226, 48 h; how it was run: as §1
EKVX = experiment: Growth inhibition of human EKVX cells after 48 hrs by SRB assay; assay type: functional; how it was run: as §1
NCI-H23 = experiment: Growth inhibition of human NCI-H23 cells after 48 hrs by SRB assay; assay type: functional; settings: NCI-H23, 48 h; how it was run: as §1
NCI-H460 = experiment: Growth inhibition of human NCI-H460 cells after 48 hrs by SRB assay; assay type: functional; settings: NCI-H460, 48 h; how it was run: as §1
HCC 2998 = experiment: Growth inhibition of human HCC2998 cells after 48 hrs by SRB assay; assay type: functional; settings: HCC 2998, 48 h; how it was run: as §1
HCT-116 = experiment: Growth inhibition of human HCT116 cells after 48 hrs by SRB assay; assay type: functional; settings: HCT-116, 48 h; how it was run: as §1
HCT-15 = experiment: Growth inhibition of human HCT15 cells after 48 hrs by SRB assay; assay type: functional; settings: HCT-15, 48 h; how it was run: as §1
KM12 = experiment: Growth inhibition of human KM12 cells after 48 hrs by SRB assay; assay type: functional; settings: KM12, 48 h; how it was run: as §1
U-251 = experiment: Growth inhibition of human U251cells after 48 hrs by SRB assay; assay type: functional; settings: U-251, 48 h
How it was run: (§2)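 NCI 60-cell-line panel, five-dose testing after preliminary screen; sulforhodamine B protein assay in DMEM with 10% FBS, 37 °C, 5% CO2, 100% humidity. Cells seeded and incubated 24 h before compound addition, then exposed 48 h. Absorbance read at 560 nm; growth percentage relative to control wells; GI50 taken as concentration giving 50% growth inhibition.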

LOX IMVI = experiment: Growth inhibition of human LOXIMVI cells after 48 hrs by SRB assay; assay type: functional; how it was run: as §1
SK-MEL-5 = experiment: Growth inhibition of human SK-MEL-5 cells after 48 hrs by SRB assay; assay type: functional; settings: SK-MEL-5, 48 h; how it was run: as §2
IGROV-1 = experiment: Growth inhibition of human IGROV1 cells after 48 hrs by SRB assay; assay type: functional; settings: IGROV-1, 48 h; how it was run: as §1
OVCAR-4 = experiment: Growth inhibition of human OVCAR4 cells after 48 hrs by SRB assay; assay type: functional; settings: OVCAR-4, 48 h; how it was run: as §1
SK-OV-3 = experiment: Growth inhibition of human SKOV3 cells after 48 hrs by SRB assay; assay type: functional; settings: SK-OV-3, 48 h; how it was run: as §2
A498 = experiment: Growth inhibition of human A498 cells after 48 hrs by SRB assay; assay type: functional; settings: A498, 48 h; how it was run: as §1
ACHN = experiment: Growth inhibition of human ACHN cells after 48 hrs by SRB assay; assay type: functional; how it was run: as §1
CAKI-1 = experiment: Growth inhibition of human Caki1 cells after 48 hrs by SRB assay; assay type: functional; settings: CAKI-1, 48 h; how it was run: as §1
UO-31 = experiment: Growth inhibition of human UO31 cells after 48 hrs by SRB assay; assay type: functional; settings: UO-31, 48 h; how it was run: as §2
PC-3 = experiment: Growth inhibition of human PC3 cells after 48 hrs by SRB assay; assay type: functional; settings: PC-3, 48 h; how it was run: as §1
DU-145 = experiment: Growth inhibition of human DU145 cells after 48 hrs by SRB assay; assay type: functional; settings: DU-145, 48 h; how it was run: as §1
MCF7 [1] = experiment: Growth inhibition of human MCF7 cells after 48 hrs by SRB assay; assay type: functional; settings: MCF7, 48 h; how it was run: as §1
MDA-MB-231 = experiment: Growth inhibition of human MDA-MB-231 cells after 48 hrs by SRB assay; assay type: functional; settings: MDA-MB-231, 48 h; how it was run: as §1
BT-549 = experiment: Growth inhibition of human BT549 cells after 48 hrs by SRB assay; assay type: functional; settings: BT-549, 48 h; how it was run: as §1
MDA-MB-468 = experiment: Growth inhibition of human MDA-MB-468 cells after 48 hrs by SRB assay; assay type: functional; settings: MDA-MB-468, 48 h; how it was run: as §1
MCF7 [2] = experiment: Cell cycle arrest in human MCF7 cells assessed as accumulation at G2/M phase at 4 uM after 24 hrs by FACS analysis (reference value: 34.88%); assay type: functional
[3] = Inhibition of tubulin polymerization after 30 mins to 1 hr by spectrophotometry
How it was run: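 This was a kit-based tubulin polymerization assay. Kit tubulin in G-PEM buffer was incubated with compounds, and polymerization was followed as optical density at 340 nm for 30 min to 1 h. Inhibition was read as a decrease in OD. Nocodazole and paclitaxel were run as reference destabilizer and stabilizer.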

MCF7 [4] = experiment: Inhibition of microtubule organization in human MCF7 cells at 4 uM after 24 hrs by immunofluorescence analysis; assay type: cell-based
How it was run: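 MCF-7 cells were grown in DMEM with 10% fetal calf serum and penicillin/streptomycin at 37 °C and 5% CO2. Cells on cover slips were treated for 24 h, then fixed in 4% paraformaldehyde for 20 min. They were permeabilised with 0.2% Triton X-100, held in methanol at 4 °C overnight and blocked with 1% BSA. Staining used anti-α-tubulin (1:100, 2 h RT), FITC secondary and a DAPI/PI mount, with confocal imaging.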

[5] = target: Mitogen-activated protein kinase; ERK1/ERK2 (Homo sapiens) (UniProt P27361+P28482); experiment: Inhibition of nuclear translocation of phosphorylated ERK1/2 in human MCF7 cells at 4 uM after 24 hrs by immunofluorescence assay; assay type: cell-based
Sequence of Mitogen-activated protein kinase; ERK1/ERK2 (Homo sapiens) (P27361 whole entry, looked up): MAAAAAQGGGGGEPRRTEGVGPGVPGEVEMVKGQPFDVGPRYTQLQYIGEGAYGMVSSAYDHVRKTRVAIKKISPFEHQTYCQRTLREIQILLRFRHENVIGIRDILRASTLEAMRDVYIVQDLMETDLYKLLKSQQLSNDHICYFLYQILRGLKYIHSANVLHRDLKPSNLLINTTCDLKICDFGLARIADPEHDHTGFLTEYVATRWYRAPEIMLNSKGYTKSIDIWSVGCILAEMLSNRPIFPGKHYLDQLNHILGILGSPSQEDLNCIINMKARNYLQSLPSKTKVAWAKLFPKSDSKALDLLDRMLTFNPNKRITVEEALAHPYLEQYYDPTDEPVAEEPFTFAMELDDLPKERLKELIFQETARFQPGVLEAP
Sequence of Mitogen-activated protein kinase; ERK1/ERK2 (Homo sapiens) (P28482 whole entry, looked up): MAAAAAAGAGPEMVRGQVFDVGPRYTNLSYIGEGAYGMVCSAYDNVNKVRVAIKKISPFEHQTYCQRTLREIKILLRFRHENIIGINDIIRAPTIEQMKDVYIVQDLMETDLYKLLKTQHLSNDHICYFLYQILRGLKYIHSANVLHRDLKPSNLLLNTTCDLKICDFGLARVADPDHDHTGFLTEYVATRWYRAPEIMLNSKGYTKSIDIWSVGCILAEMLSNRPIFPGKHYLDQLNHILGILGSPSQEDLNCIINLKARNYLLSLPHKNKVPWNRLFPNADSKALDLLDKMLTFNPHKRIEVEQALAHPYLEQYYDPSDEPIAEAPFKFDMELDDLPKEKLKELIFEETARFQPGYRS
How it was run: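 MCF-7 cells (DMEM, 10% fetal calf serum, 37 °C, 5% CO2) were treated on cover slips for 24 h. They were fixed in 4% paraformaldehyde, permeabilised with 0.2% Triton X-100, held in methanol at 4 °C overnight and blocked with 1% BSA for 60 min. Anti-phospho-ERK antibody (1:100, 2 h RT) was followed by FITC anti-rabbit secondary for 1 h and a DAPI/PI mount. Subcellular pERK localisation was imaged by confocal microscopy.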

MCF7 [6] = experiment: Cytotoxicity against human MCF7 cells at 4 uM after 24 hrs by MTT assay; assay type: functional, cell-based
How it was run: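 MCF-7 cells grown in DMEM with 10% fetal calf serum, penicillin and streptomycin at 37 °C, 5% CO2. Seeded at 10,000 cells/well, incubated overnight, then treated 24 h at 4 µM. Medium replaced with fresh medium plus MTT dye, incubated 2 h at 37 °C. Absorbance read at 570 nm; O.D. taken as viability versus untreated control.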

Compound: COc1ccc(/C=C\c2cc(OC)c(OC)c(OC)c2)cc1OCC(=O)Nc1nc2ccccc2s1
- inhibition of growth at 10 µM (A549): 44%
- GI50 (CCRF-CEM): 78 nM
- GI50 (K562): 42 nM
- GI50 (RPMI-8226): 150 nM
- GI50 (EKVX): 38 nM
- GI50 (NCI-H23): 110 nM
- GI50 (NCI-H460): 52 nM
- GI50 (HCC 2998): 370 nM
- GI50 (HCT-116): 46 nM
- GI50 (HCT-15): 48 nM
- GI50 (KM12): 58 nM
- GI50 (U-251): 48 nM
- GI50 (LOX IMVI): 67 nM
- GI50 (SK-MEL-5): 36 nM
- GI50 (IGROV-1): 210 nM
- GI50 (OVCAR-4): 370 nM
- GI50 (SK-OV-3): 340 nM
- GI50 (A498): 360 nM
- GI50 (ACHN): 93 nM
- GI50 (CAKI-1): 410 nM
- GI50 (UO-31): 580 nM
- GI50 (PC-3): 180 nM
- GI50 (DU-145): 100 nM
- GI50 (MCF7 [1]): 51 nM
- GI50 (MDA-MB-231): 190 nM
- GI50 (BT-549): 410 nM
- GI50 (MDA-MB-468): 100 nM
- Activity (MCF7 [2]): 46%
- IC50 [3]: 5000 nM
- inhibition (MCF7 [4]): Active
- inhibition [5]: Active
- Activity (MCF7 [6]): Active
